This series concerns MS2 coat protein. In words: apparent Kd, MS2 coat protein; higher = weaker binding; RNA-MaP array; FMN 200 µM where present. The method, boiled down: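 Stalled E. coli RNA polymerase transcribed the designs on Illumina sequencing-chip clusters. SNAP-549-labelled MS2 coat protein was titrated from 0.7 or 1.5 nM, doubling to 3 µM, without and then with constant ligand, in 100 mM Tris-HCl pH 7.5, 80 mM KCl, 4 mM MgCl2, BSA, DTT, yeast tRNA and Tween-20. Per-cluster binding curves were fitted to green signal normalised to red-channel RNA signal and control-cluster median Fmax. The apparent Kd is the median of the filtered fits.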

Where [1] appears, read: designed as: OFF switch for flavin mononucleotide, no ligand.
[2] abbreviates: ligand present: flavin mononucleotide, designed as: OFF switch for flavin mononucleotide.
Where [3] appears, read: designed as: ON switch for flavin mononucleotide, no ligand.
Where [4] appears, read: ligand present: flavin mononucleotide, designed as: ON switch for flavin mononucleotide.

The term apparent Kd denotes a dissociation constant that holds for the conditions of the assay. Regarding “UCAUGAUAUGUAGGAUAUCACUUUAAUUGAUUAAUAUAUGAAUAUAGAAUUUGAGAAGGACAUUUACAUGAGGAUCACCCAUGU”, the “apparent Kd” value is, setting by setting: under setting [1], 12.9 nM; under setting [2], 9.67 nM. As for “GAAUAAUUGAUCCAAUUUAUCUACAUGAGGAUCACCCAUGUGCAGGAUAUCGUAAAAUUUAAUAACGAGAAGGGCAAGAACGGU”, the “apparent Kd” value runs as follows: under setting [1], 135 nM; under setting [2], 385 nM. For “UUGGACGUCGUAGGAUAUGUAGGAUAUUCCUACAUGAGGAUCACCCAUGUUGACAUGGAAGAAGGACAGAAGGUCGAUGUCCAU”, the “apparent Kd” value under setting [3] was found to be 602 nM and the “apparent Kd” value under setting [4] came out at 9.86 nM. Take “GUUUACGCGGAAGGAUAUACAUUUGACAUCUUGAUGCGCGCAAUACUCACAUGAGGAUCACCCAUGUAGAAGGUCUGCGAAAGA”: the “apparent Kd” value came out at 15.1 nM under setting [1] and 24.9 nM under setting [2]. The corresponding values for “GGAUAGGACAGAGGAUAUACGUGCUACAGAUACUAGCAAAAUUUCCUCACAUGAGGAUCACCCAUGUAGAAGGCUGUCCUAUCG” are 19.3 nM and 405 nM. On the same counts, the results for “UGUUUUGAAGUAGGAUAUCAACACACAUGAGGAUCACCCAUGUUAGAUGUGGAUGUUGUAUGUUAUGAGAAGGACUUCGAUUCG” are 25.6 nM and 95.4 nM. Take “GUGUACAGAGGAUAUACUGGAGCAUGGAAACAUGCAACUUCACAUGAGGAUCACCCAUGUAGAAGGCUGUACAC”: the “apparent Kd” value is 17.6 nM under setting [1] and 68.4 nM under setting [2]. Turning to “GCGUCAGAAUUAAUUGUGACAGACAGAAGGCAAUAGUAUGUGACCGACAUGAGGAUCACCCAUGUUGAGGAUAUGUAUUGACAC”, the “apparent Kd” value was 5.68 nM under setting [1] and 7.08 nM under setting [2]. Take “GGAGGACAUGAGGAUCACCCAUGUGGAUGAACGCUAGGAUAUGCGUGCAGGAAGAGUGGAGCAGAAGGAGUGGGAU”: the “apparent Kd” value amounted to 26.4 nM under setting [3] and 19.3 nM under setting [4]. Regarding “AACACGUGAGGAUAUACAUGAGGAUCACCCAUGUUGGUACAAUCCUGUCCGACUAUCCGUAGAAGGCAUUGACU”, the “apparent Kd” value under setting [1] turned out to be 38.7 nM.

Take “CUCGUGUAAGGAUAUAUUGCAAUGACGAAAUUUGCCCUGAGAUAGAAGGUACAUGAGGAUCACCCAUGUGUCGG”: the “apparent Kd” value runs as follows: under setting [1], 45.5 nM; under setting [2], 92.2 nM.

Consider “UACAUGUGAGGAUAUGUACGAAGCCCGGCUGGGCCUCGCAGGCAGAAGGCACAUGAGGAUCACCCAUGUGACCG”, for which the “apparent Kd” value was 15.9 nM under setting [1] and 53.4 nM under setting [2].

Turning to “CACUGCAAUGUAGGAUAUCGACUGGAAUACAGUCGAGAAGGACAUGAGGAUCACCCAUGUACUAUGAGUGAAUAAUAAGCAGUG”, the “apparent Kd” value was determined as 88.9 nM under setting [1] and 834 nM under setting [2].

On to “AUUAUUAUAUUAUACAUGAGGAUCACCCAUGUUAUAAGUCAUGAGGAUAUGGUAUUGUAGUUUUUCCAGAAGGCAUUUAACUUA”, for which the “apparent Kd” value was 10.3 nM under setting [3] and 6.04 nM under setting [4]. On to “GCCUCAUAGUAGAAGGGACUAUUACAGUAAUUUUUUUAGAUUAAAUAACAUGAGGAUCACCCAUGUCAGGAUAUACUAAGAGGC”, for which the “apparent Kd” value runs as follows: under setting [1], 26.4 nM; under setting [2], 37.1 nM.

For “GUAUUAAAGAUCCAUUUUUACAACAUGAGGAUCACCCAUGUGCAGGAUAUCGUGUGUUUUAUAUUCGAGAAGGGCAAAUUCAUU”, the “apparent Kd” value by setting is: under setting [1], 51.8 nM; under setting [2], 109 nM.

Turning to “AAUACAUGAGGAUCACCCAUGUAAAGUUCAAACAAUAUGAGUGAGGAUAUACUGAGUUAGUUAUGGUAGAAGGCACUGGGUACA”, the “apparent Kd” value under setting [3] worked out at 23.1 nM and the “apparent Kd” value under setting [4] was 21.8 nM.

“GGUUAUUGCAAGGAUAUGCUUUUUUUUGAUAUUGCAGAAGGUGCAACAUGAGGAUCACCCAUGUUGGAGGGAUU”: the “apparent Kd” value by setting is: under setting [1], 30.8 nM; under setting [2], 91.8 nM. For “UCUAGACAUGAGGAUCACCCAUGUGAGGAUAUGAUGCGAUCGUCGAAAGACGAUAGCAUCAGAAGGCACAAAUG”, the “apparent Kd” value under setting [1] amounted to 66.5 nM and the “apparent Kd” value under setting [2] was determined as 200 nM. With “GAGCCUCCGUAGAAGGCCGCGGAAUCCGAACGCGGAGGAUAUACAUGAGGAUCACCCAUGUGAAAGUGGAACGAUAAAACGCUU”, the “apparent Kd” value by setting is: under setting [1], 14.7 nM; under setting [2], 47.2 nM.

Take “UAUAUAUAGUAAGGAUAUGUAAUUAUUUCAUAAACAGAAGGUACUGACAUGAGGAUCACCCAUGUUUUAGUGUGGGCAUGUAGA”: the “apparent Kd” value is, setting by setting: under setting [1], 79.8 nM; under setting [2], 108 nM.

In the case of “CCGCAAAUGGAGGAUAUCGUAUCGGAUACGAUACGAGAAGGCUAUACAUGAGGAUCACCCAUGUGUCCUAGCGG”, the “apparent Kd” value is, setting by setting: under setting [1], 13.5 nM; under setting [2], 18.3 nM. As to “CGAUAAUAUAGAGGAUAUGUUUAACAUGAGGAUCACCCAUGUGACAUGGGAUUAAUAUAUAACUUACAGAAGGCUAUACAAUCG”, the “apparent Kd” value under setting [1] worked out at 34.1 nM and the “apparent Kd” value under setting [2] was determined as 46.9 nM. Take “AGGUGUAGAGGAUAUUCAUUCUUCCACAUGAGGAUCACCCAUGUCCUGGUCACCAAGGACGGAGAAGGCUACACCA”: the “apparent Kd” value by setting is: under setting [1], 70.2 nM; under setting [2], 38.1 nM. For the sequence “GAGUAGUUGGAAGGAUAUCGAUUGUUAUAGAAUCGAGAAGGUCCUAACAUGAGGAUCACCCAUGUAGGACUAUUCCUGUGUAUC”, the “apparent Kd” value is, setting by setting: under setting [3], 11.3 nM; under setting [4], 9.64 nM. Regarding “AAAAAGUCAGGAUAUAUCAAAGCCUAUGAAAGUGGGAAAGGGUAGAAGGGACAUGAGGAUCACCCAUGUAAAAA”, the “apparent Kd” value by setting is: under setting [1], 52 nM; under setting [2], 50.3 nM. Consider “CGCUACUACCAGAAGGACAUGAGGAUCACCCAUGUAGGAUAUGGGUUACAAGUACCAGUGUAAAGAAACUACGCUACAGUAGCG”, for which the “apparent Kd” value reads like this: under setting [3], 57.8 nM; under setting [4], 8.73 nM. As to “CUGAUUAUACAAGGAUAUCUUUUGUUGUUUCGACUUACAUGAGGAUCACCCAUGUUAAUAUUUUUAGAGAAGGUGUAUUUUCAG”, the “apparent Kd” value is, setting by setting: under setting [3], 16.8 nM; under setting [4], 20.3 nM. Consider “AUACUUAAUGAAGGAUAUCUCAGCAUAAACCUGAGAGAAGGUCAUUGUUACAUGAGGAUCACCCAUGUUGUAGUUAAUGGGUAA”, for which the “apparent Kd” value by setting is: under setting [1], 421 nM; under setting [2], 413 nM.

Take “GUCCGGCGUGUAGGAUAUGGAUCCGAUUAGGAUCCAGAAGGACAUGAGGAUCACCCAUGUACAUGUAAACAGUCAUCACCGGAA”: the “apparent Kd” value runs as follows: under setting [1], 9.2 nM; under setting [2], 57.7 nM.

For the sequence “CGUAUGGACAGAGGAUAUGCCGAUAGGAUCUACUAUCGAAGAAUCCUCACAUGAGGAUCACCCAUGUAGAAGGCUGUCCAUACU”, the “apparent Kd” value was 8.15 nM under setting [1] and 36.3 nM under setting [2].

As to “ACAUGAGGAUCACCCAUGUGAUGAUCUUCCAUGUCAUAUUUCAGAAGGCACGCAUCUUUAAUGAGUGAGGAUAUGGAAUAUGCG”, the “apparent Kd” value was 674 nM under setting [1] and 410 nM under setting [2]. As for “AAAUAAAUGUAAGGAUAUCGGUUUCAGAGAACGCGAGAAGGUACAUGAGGAUCACCCAUGUUCCGUUGGGUUAACUUGAUCGCC”, the “apparent Kd” value reads like this: under setting [1], 7.14 nM; under setting [2], 13.6 nM. Take “UGUCGGAGCAGAGGAUAUUACAUGAGGAUCACCCAUGUAUGAACCAAUAGCUGGAAACAGCAAUGUAAGAAGGCUGCUCCGACA”: the “apparent Kd” value runs as follows: under setting [1], 37.5 nM; under setting [2], 531 nM. In the case of “CACGGAAACGUGAAACGUAGCAUACGAGAAGGCUGAUCCACGACAUGAGGAUCACCCAUGUAGUUAGAGGAUAUUGGAUGCUAC”, the “apparent Kd” value was 57.7 nM under setting [3] and 12.2 nM under setting [4]. As for “UAUGUAUUCGUAGGAUAUCCGUUGAGACCGUGUGGAGAAGGACGAACAUGAGGAUCACCCAUGUGUCAUGGUGUAGACAAUUUU”, the “apparent Kd” value under setting [1] was found to be 65.5 nM and the “apparent Kd” value under setting [2] was found to be 220 nM. On the same counts, the results for “UGCUAGUCAGGAUAUACGAACAUGUCAAAAGACGUGAAGGGACAUGAGGAUCACCCAUGUAGAAGGGACUAGCU” are 38.4 nM and 129 nM.

On to “UUAAUUCGAAACAUGAGGAUCACCCAUGUGUUGUGGUUAAUAUAGGAUAUGUGUAUACUUUUAUGACAGAAGGAUGAUGGUACU”, for which the “apparent Kd” value under setting [3] was 14.2 nM and the “apparent Kd” value under setting [4] turned out to be 11.8 nM. In the case of “AGGCGGAAAGUCAGGAUAUCUUGACCAAAGGGUUGAGAGAAGGGACAUGAGGAUCACCCAUGUGGCGACCGCCA”, the “apparent Kd” value runs as follows: under setting [1], 37.5 nM; under setting [2], 67.9 nM. Turning to “AUCCUUAACAAGGAUAUCGGGCGGGAAAUUGUUUGAGAAGGUGUGACAUGAGGAUCACCCAUGUGGCGCGUGGG”, the “apparent Kd” value under setting [1] was determined as 317 nM and the “apparent Kd” value under setting [2] amounted to 257 nM. Consider “GUGCAAUGAGGAUAUACGUUGGUGGGCAUCUGUGUGCUCCUACAUGAGGAUCACCCAUGUAGAAGGCAUGUCAC”, for which the “apparent Kd” value under setting [1] came to 12.5 nM and the “apparent Kd” value under setting [2] came to 15.8 nM. In the case of “GAUCUGACAGGAUAUACAUGAGGAUCACCCAUGUACGAGCUAGCGAAAGCUAGCUCAGGUAGAAGGGUCAGAUC”, the “apparent Kd” value under setting [1] was 12.3 nM and the “apparent Kd” value under setting [2] is 16.4 nM.

In the case of “UCGUCCUCGUGCUAGGAUAUCCAUCGUAAAACAUGAGGAUCACCCAUGUAGAAAUGCGCCUACGAGGAGAAGGAGCGAUGUGGAU”, the “apparent Kd” value reads like this: under setting [3], 20.6 nM; under setting [4], 15.2 nM.

Consider “AGUGUCAUCGAGAAGGCCUCAACAUGAGGAUCACCCAUGUUGCCAAAAGGGAGGAUAUCGAUGAUACAGCUACGUUUCGUAGCA”, for which the “apparent Kd” value amounted to 4.15 nM under setting [3] and 4.34 nM under setting [4].

With “ACCUCACAUGAGGAUCACCCAUGUUAGGAUAUCUCGGCGCCCUGUAGGCAGUAGCGCCAGAGAAGGAACGUGCA”, the “apparent Kd” value reads like this: under setting [1], 24.3 nM; under setting [2], 25.2 nM. Turning to “AAGGAUAGAGGAUAUACAUAGAUACAGAUUCGUGUAGAACUACAUGAGGAUCACCCAUGUAGAAGGCUAUCCUA”, the “apparent Kd” value reads like this: under setting [1], 16.8 nM; under setting [2], 46 nM. As to “CAGCACUGUCGAGAGGAUAUGCGGUGAUGGACAUGAGGAUCACCCAUGUUAGCGACAGCAUCACGGCAGAAGGCUCUACUGCUGC”, the “apparent Kd” value was found to be 13.2 nM under setting [3] and 12.2 nM under setting [4]. With “UUGAAGAAUUAAGGAUAUUGAAUACAUAUGUUAAACAUGAGGAUCACCCAUGUGGGUUGCGGUAUCGAGAAGGUAAAUUACUAG”, the “apparent Kd” value runs as follows: under setting [3], 83 nM; under setting [4], 78.7 nM.

The record behind these values is the EternaBench riboswitch data.
